Measured values from different studies.
Cell line: HEL
Read-out: cell growth or viability

| SMILES | setting | CC50 [µM] |
| --- | --- | --- |
| C[C@H](NC(=O)[C@]1(Cc2ccccc2)CCN1C(=O)OCc1ccccc1)C(=O)NCc1ccccc1 | 72 h | 42 |
| O=c1[nH]c(=O)c2ncn(CC(CO)OCP(=O)(O)O)c2[nH]1 (racemic) | 72 h | ≥ 300 |
| CCOP(=O)(OCC)[C@H]1C[C@@H](Cn2c(=O)n(C(=O)c3ccccc3)c(=O)c3ccccc32)ON1C | – | > 100 |
| CCOP(=O)(OCC)[C@@H]1C[C@@H](n2cc(Cn3ccc(NC(C)=O)nc3=O)nn2)ON1C (racemic) | 72 h | > 100 |
| C[C@H](NC(=O)[C@@]1(Cc2ccccc2)CCN1C(=O)OCc1ccccc1)C(=O)N(C)C | 72 h | > 100 |
| CCOP(=O)(OCC)[C@@H]1C[C@H](n2cc(-c3nccn3C)nn2)ON1C | 72 h | > 100 |
| CCCCCCCCCCCCCCCCOCCCOP(=O)(O)COCCn1cnc2c(=O)[nH]c(=O)[nH]c21 | 72 h | 10 |
| CCOP(=O)(OCC)[C@@H]1C[C@@H](n2cc(Cn3ccc(=O)[nH]c3=O)nn2)ON1C (racemic) | 72 h | > 100 |
| Nc1nc2c(ncn2COCCO)c(=O)[nH]1 | – | 440 |
| CC(C)CNC(=O)[C@H](C)NC(=O)[C@@]1(Cc2ccccc2)CCN1C(=O)OCc1ccccc1 | 72 h | > 100 |
